ChEMBL document CHEMBL2321718, “Antioxidant activities of thiosemicarbazones from substituted benzaldehydes and N-(tetra-O-acetyl-β-D-galactopyranosyl)thiosemicarbazide” (Eur J Med Chem, 2013)

Experiments:
Type in all cases: functional
[1] = test system: Radical scavenging activity; assay: Antioxidant activity assessed as DPPH radical scavenging activity at 100 uM after 30 mins by spectrophotometry
Summary of the method: (§1)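 Wistar-independent cell-free assay: 5 µl sample in 96% ethanol (solutions 0.5, 1.0, 2.0, 4.0, 8.0, 12.0 mM before mixing) added to 195 µl DPPH in 96% ethanol (solution labelled […]). Incubated 30 min at 25 °C, then A518 read. %AA = (A_DPPH − A_sample)/(A_DPPH − A_ethanol)×100. Triplicates averaged. IC50 from linear regression of mean %AA against concentration. Resveratrol positive control.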

[2] = test system: Radical scavenging activity; assay: Antioxidant activity assessed as DPPH radical scavenging activity at 200 uM after 30 mins by spectrophotometry; summary of the method: as §1
[3] = test system: Radical scavenging activity; assay: Antioxidant activity assessed as DPPH radical scavenging activity at 12.5 uM after 30 mins by spectrophotometry; summary of the method: as §1
[4] = test system: Radical scavenging activity; assay: Antioxidant activity assessed as DPPH radical scavenging activity at 300 uM after 30 mins by spectrophotometry; summary of the method: as §1
Rattus norvegicus [5] = assay: (§2) Antioxidant activity against CCl4-induced oxidative hepatic injury Wistar albino rat model assessed as effect on liver cytosolic SOD activity per mg protein at 100 mg/kg, ip for 7 consecutive days prior to CCL4 challenge measured 24 hrs post CCl4 challenge (reference value: 5.42 +/-0.29 U/mg protein); conditions: route intraperitoneal
Summary of the method: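 Wistar albino rats (100–150 g), 7 per group, dosed i.p. at 100 mg/kg/day for 7 days. Then CCl4 in olive oil (1:1) i.p. at 0.6 mL/kg. Liver taken 24 h later, homogenized in 1.15% KCl-10 mM phosphate/EDTA pH 7.4, cytosol obtained by sequential centrifugation. SOD read as the rate of cytochrome C reduction at 550 nm over 5 min (xanthine/xanthine oxidase, KCN, deoxycholate). Units/mg Lowry protein.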

Rattus norvegicus [6] = assay: as §2, with “catalase” for “SOD”, “218.25 +/-11.43” for “5.42 +/-0.29”; conditions: route intraperitoneal
[7] = test system: Radical scavenging activity; assay: Antioxidant activity assessed as DPPH radical scavenging activity after 30 mins by spectrophotometry; summary of the method: as §1
Rattus norvegicus [8] = assay: as §2, with “GSH-Px” for “SOD”, “0.27 +/-0.01” for “5.42 +/-0.29”; conditions: route intraperitoneal
[9] = test system: Radical scavenging activity; assay: Antioxidant activity assessed as DPPH radical scavenging activity at 25 uM after 30 mins by spectrophotometry; summary of the method: as §1
[10] = test system: Radical scavenging activity; assay: Antioxidant activity assessed as DPPH radical scavenging activity at 50 uM after 30 mins by spectrophotometry; summary of the method: as §1

CC(=O)OC[C@H]1O[C@@H](NC(=S)N/N=C/c2ccc(N(C)C)cc2)[C@H](OC(C)=O)[C@@H](OC(C)=O)[C@H]1OC(C)=O
Activity [1]: 68.2%
Activity [2]: 74.5%
Activity [3]: 14.3%
Activity [4]: 78.5%
Activity (Rattus norvegicus [5]): 5.81 U/mg
Activity (Rattus norvegicus [6]): 295 U/mg
IC50 [7]: 56 µM
Activity (Rattus norvegicus [8]): 0.71 U/mg
Activity [9]: 30.9%
Activity [10]: 48.9%

Oc1ccc(/C=C/c2cc(O)cc(O)c2)cc1 [RESVERATROL]
Activity [1]: 54%
Activity [2]: 70.4%
Activity [3]: 9.13%
Activity [4]: 75.6%
Activity (Rattus norvegicus [5]): 7.49 U/mg
Activity (Rattus norvegicus [6]): 285 U/mg
IC50 [7]: 94 µM
Activity (Rattus norvegicus [8]): 0.35 U/mg
Activity [9]: 22.6%
Activity [10]: 33.8%

CC(=O)OC[C@H]1O[C@@H](NC(=S)N/N=C/c2ccc(Br)cc2)[C@H](OC(C)=O)[C@@H](OC(C)=O)[C@H]1OC(C)=O
Activity [1]: 23.5%
Activity [2]: 35.4%
Activity [3]: 5.38%
Activity [4]: 44.3%
Activity (Rattus norvegicus [5]): 9.95 U/mg
Activity (Rattus norvegicus [6]): 389 U/mg
IC50 [7]: > 300 µM
Activity (Rattus norvegicus [8]): 0.98 U/mg
Activity [9]: 9.04%
Activity [10]: 17.5%

CC(=O)OC[C@H]1O[C@@H](NC(=S)N/N=C/c2ccc([N+](=O)[O-])cc2)[C@H](OC(C)=O)[C@@H](OC(C)=O)[C@H]1OC(C)=O
Activity [1]: 29.1%
Activity [2]: 53.3%
Activity [3]: 6.11%
Activity [4]: 64.5%
Activity (Rattus norvegicus [5]): 8.79 U/mg
Activity (Rattus norvegicus [6]): 352 U/mg
IC50 [7]: 210 µM
Activity (Rattus norvegicus [8]): 0.71 U/mg
Activity [9]: 11.3%
Activity [10]: 18.5%

COc1cccc(/C=N/NC(=S)N[C@@H]2O[C@H](COC(C)=O)[C@H](OC(C)=O)[C@H](OC(C)=O)[C@H]2OC(C)=O)c1
Activity [1]: 27.2%
Activity [2]: 34%
Activity [3]: 7.34%
Activity [4]: 55.1%
Activity (Rattus norvegicus [5]): 8.89 U/mg
Activity (Rattus norvegicus [6]): 362 U/mg
IC50 [7]: 276 µM
Activity (Rattus norvegicus [8]): 0.71 U/mg
Activity [9]: 11.5%
Activity [10]: 15.6%

COc1ccc(/C=N/NC(=S)N[C@@H]2O[C@H](COC(C)=O)[C@H](OC(C)=O)[C@H](OC(C)=O)[C@H]2OC(C)=O)cc1O
Activity [1]: 40.1%
Activity [2]: 56.8%
Activity [3]: 8.16%
Activity [4]: 69.6%
Activity (Rattus norvegicus [5]): 8.76 U/mg
Activity (Rattus norvegicus [6]): 352 U/mg
IC50 [7]: 182 µM
Activity (Rattus norvegicus [8]): 0.59 U/mg
Activity [9]: 17.4%
Activity [10]: 28.2%

CC(=O)OC[C@H]1O[C@@H](NC(=S)N/N=C/c2cccc([N+](=O)[O-])c2)[C@H](OC(C)=O)[C@@H](OC(C)=O)[C@H]1OC(C)=O
Activity [1]: 26.3%
Activity [2]: 38.3%
Activity [3]: 7.05%
Activity [4]: 51.2%
Activity (Rattus norvegicus [5]): 9.01 U/mg
Activity (Rattus norvegicus [6]): 361 U/mg
IC50 [7]: 283 µM
Activity (Rattus norvegicus [8]): 0.73 U/mg
Activity [9]: 13.7%
Activity [10]: 19.6%

CCOc1cc(/C=N/NC(=S)N[C@@H]2O[C@H](COC(C)=O)[C@H](OC(C)=O)[C@H](OC(C)=O)[C@H]2OC(C)=O)ccc1O
Activity [1]: 59.4%
Activity [2]: 68.3%
Activity [3]: 14.2%
Activity [4]: 69.2%
Activity (Rattus norvegicus [5]): 6.45 U/mg
Activity (Rattus norvegicus [6]): 284 U/mg
IC50 [7]: 71 µM
Activity (Rattus norvegicus [8]): 0.69 U/mg
Activity [9]: 30.2%
Activity [10]: 45.4%

CC(=O)OC[C@H]1O[C@@H](NC(=S)N/N=C/c2ccc(Cl)cc2)[C@H](OC(C)=O)[C@@H](OC(C)=O)[C@H]1OC(C)=O
Activity [1]: 19.8%
Activity [2]: 38.4%
Activity [3]: 7.15%
Activity [4]: 55.4%
Activity (Rattus norvegicus [5]): 8.91 U/mg
Activity (Rattus norvegicus [6]): 358 U/mg
IC50 [7]: 270 µM
Activity (Rattus norvegicus [8]): 0.7 U/mg
Activity [9]: 10.1%
Activity [10]: 17.6%

CC(=O)OC[C@H]1O[C@@H](NC(=S)N/N=C/c2ccc(C(C)C)cc2)[C@H](OC(C)=O)[C@@H](OC(C)=O)[C@H]1OC(C)=O
Activity [1]: 15.1%
Activity [2]: 18.1%
Activity [3]: 2.17%
Activity [4]: 24.5%
Activity (Rattus norvegicus [5]): 9.92 U/mg
Activity (Rattus norvegicus [6]): 391 U/mg
IC50 [7]: > 300 µM
Activity (Rattus norvegicus [8]): 1.01 U/mg
Activity [9]: 5.32%
Activity [10]: 9.65%

CC(=O)OC[C@H]1O[C@@H](NC(=S)N/N=C/c2ccc(O)cc2)[C@H](OC(C)=O)[C@@H](OC(C)=O)[C@H]1OC(C)=O
Activity [1]: 49.2%
Activity [2]: 68.7%
Activity [3]: 11.4%
Activity [4]: 75.1%
Activity (Rattus norvegicus [5]): 8.24 U/mg
Activity (Rattus norvegicus [6]): 332 U/mg
IC50 [7]: 108 µM
Activity (Rattus norvegicus [8]): 0.51 U/mg
Activity [9]: 22.6%
Activity [10]: 33.3%

COc1cc(/C=N/NC(=S)N[C@@H]2O[C@H](COC(C)=O)[C@H](OC(C)=O)[C@H](OC(C)=O)[C@H]2OC(C)=O)ccc1O
Activity [1]: 60.3%
Activity [2]: 71.2%
Activity [3]: 9.45%
Activity [4]: 74%
Activity (Rattus norvegicus [5]): 6.57 U/mg
Activity (Rattus norvegicus [6]): 290 U/mg
IC50 [7]: 75 µM
Activity (Rattus norvegicus [8]): 0.37 U/mg
Activity [9]: 27.1%
Activity [10]: 45.6%

CC(=O)OC[C@H]1O[C@@H](NC(=S)N/N=C/c2ccc(F)cc2)[C@H](OC(C)=O)[C@@H](OC(C)=O)[C@H]1OC(C)=O
Activity [1]: 34.3%
Activity [2]: 55.6%
Activity [3]: 8.51%
Activity [4]: 67.2%
Activity (Rattus norvegicus [5]): 8.6 U/mg
Activity (Rattus norvegicus [6]): 351 U/mg
IC50 [7]: 197 µM
Activity (Rattus norvegicus [8]): 0.69 U/mg
Activity [9]: 13.3%
Activity [10]: 17.1%

CC(=O)OC[C@H]1O[C@@H](NC(=S)N/N=C/c2ccc(C)cc2)[C@H](OC(C)=O)[C@@H](OC(C)=O)[C@H]1OC(C)=O
Activity [1]: 32.8%
Activity [2]: 53.3%
Activity [3]: 7.21%
Activity [4]: 65%
Activity (Rattus norvegicus [5]): 8.82 U/mg
Activity (Rattus norvegicus [6]): 354 U/mg
IC50 [7]: 206 µM
Activity (Rattus norvegicus [8]): 0.72 U/mg
Activity [9]: 12.8%
Activity [10]: 18.1%
